What was measured:
Assay type in all cases: biochemical
[1] = target: human recombinant thrombin wild-type (WT) (Homo sapiens, UniProt P00734); assay: HPLC-based kinetic assay of thrombin-catalyzed hydrolysis of FXIII; details: WT IIa, pH 7.4, 25 °C, average of at least three independent experiments ± SEM
How it was run: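 Recombinant human thrombin hydrolysed acetylated, amidated FXIII (28–41) activation peptides with V, L, F, W or Y at position 34 (final 75–2500 µM). Reactions ran at 25 °C in 50 mM H3PO4, 100 mM NaCl, 0.1% PEG, pH 7.4, with 6 nM–1 µM thrombin, and kept <17% hydrolysis in 30 min. Timed aliquots were quenched with 12.5% H3PO4. The (28–37) product was quantified by C18 RP-HPLC against calibration curves, giving initial velocities. These were fit to V = Vmax/(1 + Km/[S]), and kcat came from thrombin concentration. Runs were in triplicate.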

[2] = target: human recombinant thrombin L99A (Homo sapiens, UniProt P00734, L459A); assay: HPLC-based kinetic assay of FXIII AP hydrolysis, L99A thrombin
How it was run: (§1)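 Synthetic Ac-/-NH2 FXIII (28–41) AP peptides (V34, L34, F34, W34, Y34) were used at 75–2500 µM final in 50 mM H3PO4, 100 mM NaCl, 0.1% PEG, pH 7.4, 25 °C. Recombinant human thrombin (6 nM–1 µM) started the reaction; aliquots were quenched with 12.5% H3PO4, keeping hydrolysis below 17% in 30 min. The (28–37) product was quantified by RP-HPLC against calibration curves. Initial velocities were fitted to V = Vmax/(1+Km/[S]), kcat taken from thrombin concentration, in triplicate.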

[3] = target: human recombinant thrombin W215A/E217A (WE) (Homo sapiens, UniProt P00734, E592A/W590A); assay: HPLC-based kinetic assay of FXIII AP hydrolysis, W215A/E217A
How it was run: as §1

[4] = target: human recombinant thrombin I174A (Homo sapiens, UniProt P00734, I542A); assay: HPLC-based kinetic assay of FXIII AP hydrolysis, I174A thrombin
How it was run: as §1

[5] = target: human recombinant thrombin W215A (Homo sapiens, UniProt P00734, W590A); assay: HPLC-based kinetic assay of FXIII AP hydrolysis, W215A thrombin
How it was run: as §1

[6] = target: human recombinant thrombin W60dA (Homo sapiens, UniProt P00734, W413A); assay: HPLC-based kinetic assay of FXIII AP hydrolysis, W60dA thrombin; details: W60dA IIa, pH 7.4, 25 °C, average of at least three independent experiments ± SEM
How it was run: as §1

[7] = L99A IIa, HPLC assay, pH 7.4, 25 °C, average of at least three independent experiments ± SEM, SEM
[8] = WE (W215A/E217A) IIa, HPLC assay, pH 7.4, 25 °C, average of at least three independent experiments ± SEM, SEM
[9] = I174A IIa, HPLC assay, pH 7.4, 25 °C, average of at least three independent experiments ± SEM, SEM
[10] = W215A IIa, HPLC assay, pH 7.4, 25 °C, average of at least three independent experiments ± SEM, SEM

For “Ac-TVELQGWVPRGVNL-NH2 [FXIII (28–41) W34 AP]”, which kcat/Km [1] is on record?
Its kcat/Km is 12000 ± 1200 M⁻¹ s⁻¹.

And the Km ([1]; SEM)?
The Km was 637 ± 56 µM.

What about the kcat ([1]; SEM) of the same substance?
The kcat was 7.62 ± 0.3 s⁻¹.

And the kcat/Km ([2]; L99A IIa, HPLC assay, pH 7.4, 25 °C, average of at least three independent experiments ± SEM)?
Its kcat/Km is 3200 ± 490 M⁻¹ s⁻¹.

What about the Km [2, 7] of the same substance?
Its Km is 719 ± 97 µM.

What about the kcat [2, 7] of the same substance?
The kcat was 2.3 ± 0.17 s⁻¹.

And the “fold decrease in kcat relative to WT thrombin” value ([2]; L99A thrombin, current work)?
The value was 3 fold.

And the kcat/Km ([3]; WE (W215A/E217A) IIa, HPLC assay, pH 7.4, 25 °C, average of at least three independent experiments ± SEM)?
The kcat/Km was 270 ± 35 M⁻¹ s⁻¹.

What about the Km [3, 8] of the same substance?
Its Km is 1280 ± 161 µM.

And the kcat [3, 8]?
Its kcat is 0.35 ± 0.03 s⁻¹.

What about the “fold decrease in Km over WT thrombin” value ([3]; WE thrombin, current work) of the same substance?
Its value is 2 fold.

And the kcat/Km ([4]; I174A IIa, HPLC assay, pH 7.4, 25 °C, average of at least three independent experiments ± SEM)?
Its kcat/Km is 54000 ± 5500 M⁻¹ s⁻¹.

And the Km [4, 9]?
Its Km is 256 ± 24 µM.

And the kcat [4, 9]?
Its kcat is 13.9 ± 0.52 s⁻¹.

What about the “fold increase in kcat relative to WT thrombin” value ([4]; I174A thrombin, current work) of the same substance?
Its value is 2 fold.

And the “fold increase in kcat/Km relative to WT thrombin” value ([4]; I174A thrombin, current work)?
Its value is 4.5 fold.

And the kcat/Km ([5]; W215A IIa, HPLC assay, pH 7.4, 25 °C, average of at least three independent experiments ± SEM)?
Its kcat/Km is 5600 ± 340 M⁻¹ s⁻¹.

And the Km [5, 10]?
Its Km is 1030 ± 57 µM.

And the kcat [5, 10]?
Its kcat is 5.76 ± 0.14 s⁻¹.

What about the “fold decrease in Km over WT thrombin” value ([5]; W215A thrombin, current work) of the same substance?
Its value is 2 fold.

What about the kcat/Km [6] of the same substance?
Its kcat/Km is 1200 ± 120 M⁻¹ s⁻¹.

And the Km ([6]; SEM)?
Its Km is 976 ± 89 µM.

And the kcat ([6]; SEM)?
Its kcat is 1.21 ± 0.05 s⁻¹.

Reference: PMC5600292 (Biochimica et biophysica acta, 2017)
